Measurements from article PMC6530469 (Biochemical pharmacology, 2018).
Read-outs that look alike come from different tables or passages of the source.

How the values were obtained:
[1] = molecular target: T1, human A3AR (hA3AR) (Homo sapiens, UniProt P0DMS8); assay: cell-based; settings: CHO, read-out: Stable A3AR CHO cell line^B / Emax (%)
T1 sequence (P0DMS8 1-318): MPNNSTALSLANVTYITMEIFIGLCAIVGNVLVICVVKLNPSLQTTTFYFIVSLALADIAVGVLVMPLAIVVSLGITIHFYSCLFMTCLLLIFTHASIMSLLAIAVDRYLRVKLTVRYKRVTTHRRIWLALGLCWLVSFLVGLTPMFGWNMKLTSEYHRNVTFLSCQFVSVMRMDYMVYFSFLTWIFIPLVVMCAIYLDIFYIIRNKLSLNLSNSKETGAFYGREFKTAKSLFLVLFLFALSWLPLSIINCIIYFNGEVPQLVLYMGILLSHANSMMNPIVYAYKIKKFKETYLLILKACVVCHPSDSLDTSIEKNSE

[2] = molecular target: T2, hA3AR-NanoBit-βarr2 (A3AR-LgBit with SmBit-βarr2) (Homo sapiens, UniProt P0DMS8); assay: cell-based; settings: HEK-293T, read-out: Stable A3AR NanoBit® HEK293T cell line^A / Emax (%)
[3] = molecular target: T2, hA3AR-NanoBit-βarr2 (A3AR-LgBit with SmBit-βarr2); assay: cell-based; settings: HEK-293T, read-out: Stable A3AR NanoBit® HEK293T cell line^A / Emax (%); remark: listed apart in the source
[4] = molecular target: T2, hA3AR-NanoBit-βarr2 (A3AR-LgBit with SmBit-βarr2); assay: NanoBit βarr2 recruitment, luminescence AUC; assay type: cell-based
[5] = molecular target: T1, human A3AR (hA3AR); assay: […]I-AB-MECA competition, CHO membranes; assay type: binding
[6] = molecular target: T2, hA3AR-NanoBit-βarr2 (A3AR-LgBit with SmBit-βarr2); assay: NanoBit βarr2 recruitment, luminescence AUC; assay type: cell-based; settings: agonism; stable HEK293T cells, room temperature, Opti-MEM I
Outline: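 Stable HEK293T line retrovirally co-transduced with A3AR-LgBit and SmBit-βarr2, FACS-sorted on co-expressed EGFP/dNGFR. Cells on PDL-coated plates at 5×10^4/well overnight (37°C, 5% CO2), washed twice, detection reagent added, luminescence equilibrated. Agonist added at final 100 pM–25 µM (≤0.5% DMSO), luminescence followed ≥90 min. DMSO solvent blank (0.001–0.5%) in each run.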

[7] = molecular target: T1, human A3AR (hA3AR); assay: inhibition of forskolin-stimulated cAMP, CHO cells; assay type: cell-based
[8] = molecular target: T1, human A3AR (hA3AR); assay: inhibition of forskolin-stimulated cAMP, CHO cells; assay type: cell-based; settings: agonism; 10 µM forskolin, 10 µM rolipram, adenosine deaminase

T2 sequence (P32121 whole entry partner, one chain of several): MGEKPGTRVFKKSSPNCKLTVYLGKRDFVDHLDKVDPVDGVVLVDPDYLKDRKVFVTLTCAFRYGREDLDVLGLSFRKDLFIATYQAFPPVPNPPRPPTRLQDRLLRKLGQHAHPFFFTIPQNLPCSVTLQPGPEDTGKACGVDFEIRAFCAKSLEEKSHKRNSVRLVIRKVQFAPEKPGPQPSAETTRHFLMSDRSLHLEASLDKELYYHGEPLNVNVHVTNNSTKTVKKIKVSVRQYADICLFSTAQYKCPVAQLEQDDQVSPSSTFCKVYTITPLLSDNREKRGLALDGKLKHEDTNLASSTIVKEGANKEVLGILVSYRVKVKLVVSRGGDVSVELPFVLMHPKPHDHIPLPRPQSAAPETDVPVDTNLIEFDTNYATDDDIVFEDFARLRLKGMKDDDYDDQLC

Row | Structure (SMILES) | Emax [1] [%] | Emax [2] [%] | Emax [3] [%] | EC50 [4] [nM] | also measured
1 | OC[C@H]1O[C@@H](n2cnc3c(NC4CCCC4)cc(Cl)nc32)[C@H](O)[C@@H]1O [DCCA] |  |  | 5.8 ± 0.2 | 1480 | Ki [5]: 244 ± 37 nM
2 | OC[C@H]1O[C@@H](n2cnc3c(Nc4ccccc4)ncnc32)[C@H](O)[C@@H]1O [N^6-phenyl-adenosine] |  |  | 75.8 ± 3 | 589 | Ki [5]: 14.9 ± 3.1 nM
3 | CNC(=O)[C@H]1O[C@@H](n2cnc3c(NCc4cccc(I)c4)ncnc32)[C@H](O)[C@@H]1O [IB-MECA] |  | 78.4 ± 2.5 |  |  | 
4 | OC[C@H]1O[C@@H](n2cnc3c(NC4CCCC4)ncnc32)[C@H](O)[C@@H]1O [CPA] | 97 ± 4 | 56.9 ± 3.7 |  |  | 
5 | CCNC(=O)[C@H]1O[C@@H](n2cnc3c(N)ncnc32)[C@H](O)[C@@H]1O [NECA] | 103 |  |  |  | 
6 | OC[C@H]1O[C@@H](n2cnc3c(NCc4ccccc4)ncnc32)[C@H](O)[C@@H]1O [N^6-benzyl-adenosine] |  |  | 34.9 ± 2.3 | 851 | 
7 | OC[C@H]1O[C@@H](n2cnc3c(NC4CCCC4)nc(Cl)nc32)[C@H](O)[C@@H]1O [CCPA] | 0 | 33.5 ± 2.7 |  |  | LogEC50 (NA, not significantly active at 10 μM) [8]: > 10 µM
8 | NCCNC(=O)Cc1ccc(NC(=O)Cc2ccc(Nc3ncnc4c3ncn4[C@@H]3O[C@H](CO)[C@@H](O)[C@H]3O)cc2)cc1 [ADAC, N^6-[4-[[[4-[[[(2-aminoethyl)amino]carbonyl]methyl]anilino]-carbonyl]methyl]phenyl]adenosine] | 103 ± 4 | 73.7 ± 3.1 |  | 245 | Ki [5]: 13.3 ± 3 nM
9 | C[C@@H](Cc1ccccc1)Nc1ncnc2c1ncn2[C@@H]1O[C@H](CO)[C@@H](O)[C@H]1O [S-PIA] | 97 ± 3 | 51 ± 1.4 |  |  | 
10 | C[C@H](Cc1ccccc1)Nc1ncnc2c1ncn2[C@@H]1O[C@H](CO)[C@@H](O)[C@H]1O [R-PIA] | 102 ± 6 | 56.6 ± 1.9 |  |  | 

Continued, in another order:

Row | Emax [1] [%] | Emax [2] [%] | Emax [3] [%] | EC50 [4] [nM] | Structure (SMILES) | also measured
11 | 97.3 ± 2.9 | 91.6 ± 3.4 |  |  | CNC(=O)[C@@]12C[C@@H]1[C@@H](n1cnc3c(NC)nc(C#Cc4cccs4)nc31)[C@H](O)[C@@H]2O [MRS5917] | 
12 |  |  | 92.5 ± 2.4 | 4.68 | CNC(=O)[C@@]12C[C@@H]1[C@@H](n1cnc3c(NC)nc(C#Cc4ccccc4OC)nc31)[C@H](O)[C@@H]2O [MRS5967] | 
13 | 97.8 ± 0.1 | 68.4 ± 5.3 |  |  | CNC(=O)[C@@]12C[C@@H]1[C@@H](n1cnc3cnc(C#Cc4ccc(Cl)s4)nc31)[C@H](O)[C@@H]2O [MRS7220] | 
14 | 95.5 ± 2.3 | 74.4 ± 2.3 |  |  | CCNc1cc(C#Cc2ccc(Cl)s2)nc2c1ncn2[C@H]1[C@H](O)[C@H](O)[C@]2(C(=O)NC)C[C@H]12 [MRS7144] | 
15 |  |  | 78.2 ± 1.8 | 55 | CNC(=O)[C@@]12C[C@@H]1[C@@H](n1cnc3c(NC)nc(C#Cc4ccc(Cl)s4)cc31)[C@H](O)[C@@H]2O [MRS7173] | Ki [5]: 1.56 ± 0.2 nM
16 | 41 ± 5 | 13 ± 1.6 |  |  | Nc1nc(Cl)nc2c1ncn2[C@H]1[C@H](O)[C@H](O)[C@]2(CO)C[C@H]12 [MRS1873] | 
17 | 1 ± 7 |  |  |  | CCOC(=O)[C@@]12C[C@@H]1[C@@H](n1ccc3c(NC)nc(C#Cc4ccc(Cl)s4)nc31)[C@H](O)[C@@H]2O [MRS7299] | LogEC50 (NA, not significantly active at 10 μM) [6]: > 10 µM; EC50 [7]: > 10000 nM
18 |  |  | 95 ± 4 |  | CNC(=O)[C@@]12C[C@@H]1[C@@H](n1cnc3c(NC)nc(C#Cc4ccc(Cl)s4)nc31)[C@H](O)[C@@H]2O [MRS5980] | 
19 |  |  | 46.8 ± 3.3 | 1200 | CNC(=O)[C@@]12C[C@@H]1[C@@H](n1cnc3c(NCc4cccc(Cl)c4)nc(C#Cc4ccc(-c5ccccc5)cc4)nc31)[C@H](O)[C@@H]2O [MRS5679] | 
20 |  |  | 13.6 ± 1.6 | 50.1 | CCOC(=O)[C@@]12C[C@@H]1[C@@H](n1cnc3c(NC)nc(C#Cc4ccc(Cl)s4)nc31)[C@H](O)[C@@H]2O [MRS7232] | Ki [5]: 5.38 ± 0.03 nM
21 |  | 5.2 ± 0.4 |  | 24.5 | O[C@@H]1[C@H](O)[C@@H]2C[C@@H]2[C@H]1n1cnc2c(NCc3cccc(I)c3)nc(Cl)nc21 [MRS5127] | EC50 [7]: 12.6 nM
22 | 56 ± 4.8 | 9.8 ± 1.2 |  |  | O[C@@H]1[C@H](O)[C@@H]2C[C@@H]2[C@H]1n1cnc2c(NC(C3CC3)C3CC3)nc(Cl)nc21 [MRS5474] | 
23 |  |  | 102 ± 3.6 | 5.62 | CNC(=O)[C@@]12C[C@@H]1[C@@H](n1cnc3c(NC)nc(C#Cc4ccccc4Cl)nc31)[C@H](O)[C@@H]2O [MRS5663] | 
24 | 107 ± 26 | 84.5 ± 6.4 |  |  | CNC(=O)[C@@]12C[C@@H]1[C@@H](n1cnc3c(C)nc(C#Cc4ccc(Cl)s4)nc31)[C@H](O)[C@@H]2O [MRS7195] | 
25 | 98 ± 5 | 99 ± 5.5 |  |  | CCNC(=O)[C@H]1O[C@@H](n2cnc3c(N)nc(NCCc4ccc(CCC(=O)O)cc4)nc32)[C@H](O)[C@@H]1O [CGS21680] | 
26 |  |  | 94.5 ± 4.8 | 21.4 | CCCNc1nc(C#Cc2ccc(Cl)s2)nc2c1ncn2[C@H]1[C@H](O)[C@H](O)[C@]2(C(=O)NC)C[C@H]12 [MRS7154] | 
27 |  | 83.5 ± 4.6 |  |  | CNC(=O)[C@@]12C[C@@H]1[C@@H](n1cnc3c(NCc4cccc(Cl)c4)nc(C#Cc4ccc(F)c(F)c4)nc31)[C@H](O)[C@@H]2O [MRS5698] | 
